Assay results from ChEMBL document CHEMBL4004861, “Novel 2,3-disubstituted quinazoline-4(3H)-one molecules derived from amino acid linked sulphonamide as a potent malarial antifolates for DHFR inhibition” (Eur J Med Chem, 2017).
Values after ≈ are worked out from the molar mass of the structure shown. Blank lines part the entries; values can stand above or below the compound they belong to.

Columns and labels:
Plasmodium falciparum [1] = assay: Antimalarial activity against Plasmodium falciparum; format: functional
Outline: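 Drug stocks diluted in complete medium (RPMI 1640 plus 10% human serum) over seven dilutions, 0.0001 up to 100 mg/mL as printed. Reference antimalarials run as positive controls in every experiment. Percent inhibition at each concentration was calculated against untreated control to give IC50.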

Plasmodium falciparum [2] = assay: Antimalarial activity against Plasmodium falciparum assessed as reduction in parasitic LDH activity by Malstat reagent based spectrophotometric method; format: functional
Outline: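 Parasite lactate dehydrogenase (Malstat) read spectrophotometrically at 650 nm. Compounds were in RPMI 1640 with 10% human serum, seven dilutions.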

Plasmodium falciparum [3] = assay: Antimalarial activity against Plasmodium falciparum infected in RBC after 5 days by MTT assay; format: functional
Outline: (§1)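 MTT reduction, run in parallel on infected and on normal uninfected RBC cultures and read at 565 and 690 nm. Compounds were in RPMI 1640 with 10% human serum, seven dilutions. Drug-free, parasite-free RBC cultures were set as maximum activity, with untreated, uninfected and cell-free controls. EC50 (parasite) and CC50 (RBC) were derived, and SI = CC50/EC50.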

[4] = Selectivity index, ratio of CC50 for RBC (unknown origin) to EC50 for Plasmodium falciparum infected in RBC; outline: as §1
Dihydrofolate reductase = molecular target: T1, Dihydrofolate reductase (Bos taurus, UniProt P00376); assay: Inhibition of bovine liver DHFR using FH2 as substrate preincubated for 2 mins followed by substrate addition in presence of NADPH
T1 sequence (P00376 whole entry): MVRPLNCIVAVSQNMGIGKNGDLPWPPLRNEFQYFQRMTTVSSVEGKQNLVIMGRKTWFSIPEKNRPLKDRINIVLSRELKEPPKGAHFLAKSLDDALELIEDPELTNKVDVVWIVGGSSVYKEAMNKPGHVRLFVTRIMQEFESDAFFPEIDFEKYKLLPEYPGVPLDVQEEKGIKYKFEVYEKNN

Vero = assay: Cytotoxicity against African green monkey Vero cells assessed as reduction in cell viability up to 15 ug/ml after 72 hrs by MTT assay; format: cell-based; conditions: chlorocebus sabaeus
Outline: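 Vero cells were exposed to compounds for 72 h at 37 °C, with MTT conversion to formazan read at 540 nm. Viability was calculated relative to cells treated with 0.1% DMSO medium. Triplicate treatments; IC50 derived. Cells were tested up to 15 µg/mL.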

[5] = Selectivity index, ratio of IC50 for African green monkey Vero cells to IC50 for bovine liver DHFR
Outline: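 Bovine liver DHFR (0.02 units) in 50 mM Tris-HCl pH 7.4 with 50 µM NADPH, compounds in DMSO at final 10⁻¹¹–10⁻⁵ M, total volume 2.0 ml. Mixture held 2 min at room temperature, then started with 25 µM FH2, and ΔA/min at 340 nm recorded. […] SI = Vero IC50 / DHFR IC50, triplicate averages.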

IC50 (Plasmodium falciparum [1]): 0.78 µg/mL (≈ 1.44 µM)
SMILES: CC(C)CC(NS(=O)(=O)c1ccc(N)cc1)c1nc2ccccc2c(=O)n1-c1cccc(Br)c1 (stereo not drawn)

IC50 (Plasmodium falciparum [1]): 0.068 µg/mL (≈ 0.126 µM)
IC50 (Plasmodium falciparum [2]): 3380 ppm
IC50 (Dihydrofolate reductase): 168 nM
SMILES: CC(C)CC(NS(=O)(=O)c1ccc(N)cc1)c1nc2ccccc2c(=O)n1-c1ccccc1Br (stereo not drawn)
EC50 (Plasmodium falciparum [3]): 2831 ppm
Ratio CC50/EC50 [4]: 20.6
Activity (Vero): Non-Toxic
Ratio IC50 [5]: 164.83

IC50 (Plasmodium falciparum [1]): 1.01 µg/mL (≈ 2.11 µM)
SMILES: CC(C)CC(NS(=O)(=O)c1ccc(N)cc1)c1nc2ccccc2c(=O)n1-c1ccccc1F (stereo not drawn)

IC50 (Plasmodium falciparum [1]): 0.78 µg/mL (≈ 1.58 µM)
SMILES: COc1cccc(-n2c(C(CC(C)C)NS(=O)(=O)c3ccc(N)cc3)nc3ccccc3c2=O)c1 (stereo not drawn)

IC50 (Plasmodium falciparum [1]): 0.84 µg/mL (≈ 1.65 µM)
SMILES: CC(C)CC(NS(=O)(=O)c1ccc(N)cc1)c1nc2ccccc2c(=O)n1-c1ccc([N+](=O)[O-])cc1 (stereo not drawn)

IC50 (Dihydrofolate reductase): 31.3 nM
SMILES: CCN(CC)CCCC(C)Nc1ccnc2cc(Cl)ccc12 (stereo not drawn) [CHLOROQUINE]
EC50 (Plasmodium falciparum [3]): 28.97 ppm

IC50 (Plasmodium falciparum [1]): 0.136 µg/mL (≈ 0.274 µM)
SMILES: CC(C)CC(NS(=O)(=O)c1ccc(N)cc1)c1nc2ccccc2c(=O)n1-c1ccccc1Cl (stereo not drawn)

IC50 (Plasmodium falciparum [1]): 1.05 µg/mL (≈ 2.2 µM)
SMILES: CC(C)CC(NS(=O)(=O)c1ccc(N)cc1)c1nc2ccccc2c(=O)n1Nc1ccccc1 (stereo not drawn)

IC50 (Plasmodium falciparum [1]): 0.72 µg/mL (≈ 1.51 µM)
SMILES: Cc1ccccc1-n1c(C(CC(C)C)NS(=O)(=O)c2ccc(N)cc2)nc2ccccc2c1=O (stereo not drawn)

IC50 (Plasmodium falciparum [1]): 0.068 µg/mL (≈ 0.137 µM)
IC50 (Plasmodium falciparum [2]): 524.8 ppm
IC50 (Dihydrofolate reductase): 72.4 nM
SMILES: CC(C)CC(NS(=O)(=O)c1ccc(N)cc1)c1nc2ccccc2c(=O)n1-c1cccc(Cl)c1 (stereo not drawn)
EC50 (Plasmodium falciparum [3]): 368.97 ppm
Ratio CC50/EC50 [4]: 50.6
Activity (Vero): Non-Toxic
Ratio IC50 [5]: 416.66

IC50 (Plasmodium falciparum [1]): 0.92 µg/mL (≈ 1.81 µM)
SMILES: CC(C)CC(NS(=O)(=O)c1ccc(N)cc1)c1nc2ccccc2c(=O)n1-c1ccccc1[N+](=O)[O-] (stereo not drawn)

The next lines start with the compound.

SMILES: COc1ccccc1-n1c(C(CC(C)C)NS(=O)(=O)c2ccc(N)cc2)nc2ccccc2c1=O (stereo not drawn)
IC50 (Plasmodium falciparum [1]): 0.72 µg/mL (≈ 1.46 µM)

SMILES: Cc1ccc(-n2c(C(CC(C)C)NS(=O)(=O)c3ccc(N)cc3)nc3ccccc3c2=O)cc1 (stereo not drawn)
IC50 (Plasmodium falciparum [1]): 0.67 µg/mL (≈ 1.41 µM)

SMILES: CC(C)CC(NS(=O)(=O)c1ccc(N)cc1)c1nc2ccccc2c(=O)n1-c1cccc([N+](=O)[O-])c1 (stereo not drawn)
IC50 (Plasmodium falciparum [1]): 0.78 µg/mL (≈ 1.54 µM)

SMILES: COc1cc(Cc2cnc(N)nc2N)cc(OC)c1OC [TRIMETHOPRIM]
IC50 (Plasmodium falciparum [1]): 0.38 µg/mL (≈ 1.31 µM)

SMILES: CC(C)CC(NS(=O)(=O)c1ccc(N)cc1)c1nc2ccccc2c(=O)n1-c1ccc(F)cc1 (stereo not drawn)
IC50 (Plasmodium falciparum [1]): 1.12 µg/mL (≈ 2.33 µM)

SMILES: CC(C)CC(NS(=O)(=O)c1ccc(N)cc1)c1nc2ccccc2c(=O)n1-c1ccc(Br)cc1 (stereo not drawn)
IC50 (Plasmodium falciparum [1]): 0.068 µg/mL (≈ 0.126 µM)
IC50 (Plasmodium falciparum [2]): 37240 ppm
EC50 (Plasmodium falciparum [3]): 1909 ppm
Ratio CC50/EC50 [4]: 15.3
IC50 (Dihydrofolate reductase): 161 nM
Activity (Vero): Non-Toxic
Ratio IC50 [5]: 172.14

SMILES: CCc1nc(N)nc(N)c1-c1ccc(Cl)cc1 [PYRIMETHAMINE]
IC50 (Plasmodium falciparum [1]): 0.25 µg/mL (≈ 1.01 µM)

SMILES: COc1ccc(-n2c(C(CC(C)C)NS(=O)(=O)c3ccc(N)cc3)nc3ccccc3c2=O)cc1 (stereo not drawn)
IC50 (Plasmodium falciparum [1]): 0.068 µg/mL (≈ 0.138 µM)
IC50 (Plasmodium falciparum [2]): 8317 ppm
EC50 (Plasmodium falciparum [3]): 1009 ppm
Ratio CC50/EC50 [4]: 19500
IC50 (Dihydrofolate reductase): 97.4 nM
Activity (Vero): Non-Toxic
Ratio IC50 [5]: 312.5

SMILES: CC(C)CC(NS(=O)(=O)c1ccc(N)cc1)c1nc2ccccc2c(=O)n1-c1ccccc1 (stereo not drawn)
IC50 (Plasmodium falciparum [1]): 0.68 µg/mL (≈ 1.47 µM)

SMILES: Cc1cccc(-n2c(C(CC(C)C)NS(=O)(=O)c3ccc(N)cc3)nc3ccccc3c2=O)c1 (stereo not drawn)
IC50 (Plasmodium falciparum [1]): 1.28 µg/mL (≈ 2.69 µM)

SMILES: CC(C)CC(NS(=O)(=O)c1ccc(N)cc1)c1nc2ccccc2c(=O)n1-c1ccc(Cl)cc1 (stereo not drawn)
IC50 (Plasmodium falciparum [1]): 0.068 µg/mL (≈ 0.137 µM)
IC50 (Plasmodium falciparum [2]): 96.38 ppm
EC50 (Plasmodium falciparum [3]): 115.61 ppm
Ratio CC50/EC50 [4]: 87.7
IC50 (Dihydrofolate reductase): 56.3 nM
Activity (Vero): Non-Toxic
Ratio IC50 [5]: 535.71
